# Measured values pooled from the literature.
# Target: Mitogen-activated protein kinase kinase kinase 2 (MAP3K2, Homo sapiens, UniProt Q9Y2U5)
# One construct used (Q9Y2U5 1-619): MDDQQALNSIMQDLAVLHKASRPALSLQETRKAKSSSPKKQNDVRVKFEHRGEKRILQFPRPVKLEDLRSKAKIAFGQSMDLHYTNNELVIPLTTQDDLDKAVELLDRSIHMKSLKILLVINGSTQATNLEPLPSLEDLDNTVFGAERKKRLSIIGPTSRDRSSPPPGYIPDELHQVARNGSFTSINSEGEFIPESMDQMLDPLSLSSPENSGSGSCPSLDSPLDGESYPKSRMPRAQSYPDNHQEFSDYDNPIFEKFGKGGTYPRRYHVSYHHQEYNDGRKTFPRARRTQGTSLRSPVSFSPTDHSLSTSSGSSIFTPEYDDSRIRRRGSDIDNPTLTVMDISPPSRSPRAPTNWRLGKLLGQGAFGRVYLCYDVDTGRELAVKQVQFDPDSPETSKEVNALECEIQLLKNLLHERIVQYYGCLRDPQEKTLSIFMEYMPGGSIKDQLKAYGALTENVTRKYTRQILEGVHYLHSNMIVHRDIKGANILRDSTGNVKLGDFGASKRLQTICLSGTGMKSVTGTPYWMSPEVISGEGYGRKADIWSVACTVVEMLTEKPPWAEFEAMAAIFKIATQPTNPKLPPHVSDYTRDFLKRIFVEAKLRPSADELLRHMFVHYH
SMILES,read-out,technique,concentration,remaining binding
O=C(Nc1ccc(Oc2ccc(F)cc2)cc1)N1CCc2ncccc2[C@H]1c1ccc(F)cc1,cell-free assay,competition with immobilised ligand,1 µM,89%
O=C(NCCCN1CCOCC1)c1ccc(Nc2ncc(Cl)c(-c3ccc(Cl)s3)n2)cc1,binding,competition with immobilised ligand,1 µM,2.3%
O=C(Nc1cccnn1)N1CCC(=Cc2cccc(Oc3ccc(C(F)(F)F)cn3)c2)CC1,cell-free assay,competition with immobilised ligand,1 µM,100%
COc1cnc(Nc2cccc(S(N)(=O)=O)c2)nc1N1CCN(c2ccccc2)C(=O)C1,binding,competition with immobilised ligand,1 µM,74%
c1ccc(N2CCN(Cc3nc4ccccc4[nH]3)CC2)nc1,binding,competition with immobilised ligand,1 µM,100%
CC1CCCN1c1nccc(-c2cnn3ncccc23)n1 (stereo not drawn),binding,,1 µM,98%
O=C(c1ccc(Nc2nccc(-c3cc4ccccc4s3)n2)cc1)N1CCC(N2CCCC2)CC1,binding,competition with immobilised ligand,1 µM,43%
C=CC(=O)N1CCC(C(=O)NCC(=O)N2CCN(c3nc(-c4cnc(N)nc4C(F)F)nc(N4CCOCC4)n3)CC2)CC1,binding,competition with immobilised ligand,1 µM,69%
O=S(=O)(NC1CCC(c2cc(F)ccc2F)(S(=O)(=O)c2ccc(Cl)cc2)CC1)C(F)(F)F (stereo not drawn),cell-free assay,competition with immobilised ligand,1 µM,98%
F[C@@H]1CCN(c2nccc(-c3cnn4ncccc34)n2)C1,binding,,1 µM,92%
CN(C)CC#Cc1ccc(OCCCc2sc(N3CCc4cccc(C(=O)Nc5nc6ccccc6s5)c4C3)nc2C(=O)O)c(F)c1,cell-free assay,competition with immobilised ligand,1 µM,75%
c1cncc(-c2cccc(Nc3nccc(NC4CCCCC4)n3)c2)c1,binding,competition with immobilised ligand,10 µM,48%
O=C(c1ccc(Nc2ncc(Cl)c(-c3ccc(Cl)s3)n2)cc1)N1CCC(N2CCCC2)CC1,binding,competition with immobilised ligand,1 µM,4.9%
CN(C)c1ncc(F)c(-c2cnn3ncccc23)n1,binding,,1 µM,81%
CCCCN(CCCC)C(=O)CN1C[C@@H](c2cc(OC)c3c(c2)OCO3)[C@H](C(=O)O)[C@H]1CC(C)(C)CCC,cell-free assay,competition with immobilised ligand,1 µM,84.6%
C[C@H]1CCN(c2nccc(-c3cnn4ncccc34)n2)C1,binding,,1 µM,81%
O=C(NCC1CCOCC1)c1n[nH]cc1NC(=O)c1c(F)cccc1F,binding,competition with immobilised ligand,1 µM,73%
N[C@H]1CCN(c2nccc(-c3cnn4ncccc34)n2)C1,binding,,1 µM,100%
CCN1CCN(Cc2ccc(C(=O)Nc3ccc(C)c(Oc4ccc5c(c4)CC(=O)N5)c3)cc2C(F)(F)F)CC1,binding,competition with immobilised ligand,1 µM,100%
CN(C)c1nccc(-c2cnc3ncccn23)n1,binding,,1 µM,73%
C[C@@H](c1ccc(-n2cnc3c(N)ncnc32)cc1)N1CCc2nn(C)c(Cc3ccccc3)c2C1=O,binding,competition with immobilised ligand,0.1 µM,57%
